Assay results from ChEMBL document CHEMBL4007430, “Synthesis and Cytostatic and Antiviral Profiling of Thieno-Fused 7-Deazapurine Ribonucleosides” (J Med Chem, 2017).

Tests used:
[1] = test system: U2OS; experiment: Cytotoxicity against human U2OS cells assessed as cell growth inhibition after 72 hrs by MTS assay; assay type: functional, cell-based
[2] = test system: K562; experiment: Cytotoxicity against human K562 cells assessed as cell growth inhibition after 72 hrs by MTS assay; assay type: functional, cell-based; details: K562, 72 h
Summary of the method: (§1)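 Cells were exposed to compound for 3 days, then stained with MTS as a quantitative metabolic read-out. IC50 is the concentration that inhibits cell growth by 50%.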

[3] = test system: HepG2; experiment: Cytotoxicity against human HepG2 cells assessed as reduction in cell viability after 72 hrs by XTT assay; assay type: functional, cell-based; details: HepG2, 72 h
Summary of the method: (§2)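 Cells were incubated with compound for 3 days. Viability was then measured with the XTT tetrazolium assay.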

[4] = test system: Hepatitis C virus; experiment: Anti-HCV activity against Hepatitis C virus genotype 2a infected in human Huh7 replicon cells after 96 hrs by luciferase reporter gene assay; assay type: functional, cell-based, Hepacivirus hominis; details: Huh-7, 96 h
[5] = test system: CCRF-CEM; experiment: Cell cycle arrest in human CCRF-CEM cells assessed as accumulation at G0/G1 phase at IC50 after 24 hrs by propidium iodide staining-based flow cytometric analysis (reference value: 41.11%); assay type: functional
[6] = test system: CCRF-CEM; experiment: Cell cycle arrest in human CCRF-CEM cells assessed as accumulation at S phase at 5 times IC50 after 24 hrs by propidium iodide staining-based flow cytometric analysis (reference value: 44.20%); assay type: functional
[7] = test system: CCRF-CEM; experiment: Cell cycle arrest in human CCRF-CEM cells assessed as accumulation at G0/G1 phase at 5 times IC50 after 24 hrs by propidium iodide staining-based flow cytometric analysis (reference value: 41.11%); assay type: functional
[8] = test system: HL-60; experiment: Cytotoxicity against human HL60 cells assessed as reduction in cell viability after 72 hrs by XTT assay; assay type: functional, cell-based; details: HL-60, 72 h; summary of the method: as §2
[9] = test system: HCT-116; experiment: Cytotoxicity against p53 deficient human HCT116 cells assessed as cell growth inhibition after 72 hrs by MTS assay; assay type: functional, cell-based; details: HCT-116, 72 h; summary of the method: as §1
[10] = test system: CCRF-CEM; experiment: Inhibition of mitosis in human CCRF-CEM cells assessed as pH3Ser10 positive cells after 24 hrs by flow cytometric analysis; assay type: functional, cell-based
[11] = test system: CCRF-CEM; experiment: Inhibition of RNA synthesis in human CCRF-CEM cells assessed as decrease in BrU incorporation by measuring synthesized RNA levels at 5 times IC50 after 24 hrs by propidium iodide staining-based flow cytometric method (reference value: 53.09%); assay type: functional
[12] = test system: CCRF-CEM; experiment: Inhibition of mitosis in human CCRF-CEM cells assessed as pH3Ser10 positive cells at 5 times IC50 after 24 hrs by flow cytometric analysis (reference value: 1.74%); assay type: functional
[13] = test system: CCRF-CEM; experiment: Inhibition of DNA synthesis in human CCRF-CEM cells assessed as decrease in BrdU incorporation by measuring synthesized DNA levels at 5 times IC50 after 24 hrs by propidium iodide staining-based flow cytometric analysis (reference value: 52.66%); assay type: functional
[14] = test system: CCRF-CEM; experiment: Induction of apoptosis in human CCRF-CEM cells assessed as accumulation at subG1 phase at 5 times IC50 after 24 hrs by propidium iodide staining-based flow cytometric analysis (reference value: 2.32%); assay type: functional
[15] = test system: CCRF-CEM; experiment: Induction of apoptosis in human CCRF-CEM cells assessed as accumulation at subG1 phase at IC50 after 24 hrs by propidium iodide staining-based flow cytometric analysis (reference value: 2.32%); assay type: functional
[16] = test system: CCRF-CEM; experiment: Inhibition of mitosis in human CCRF-CEM cells assessed as pH3Ser10 positive cells at IC50 after 24 hrs by flow cytometric analysis (reference value: 1.74%); assay type: functional
[17] = test system: CCRF-CEM; experiment: Inhibition of DNA synthesis in human CCRF-CEM cells assessed as decrease in BrdU incorporation by measuring synthesized DNA levels at IC50 after 24 hrs by propidium iodide staining-based flow cytometric analysis (reference value: 52.66%); assay type: functional
[18] = test system: BJ; experiment: Cytotoxicity against human BJ cells assessed as cell growth inhibition after 72 hrs by MTS assay; assay type: cell-based; summary of the method: as §1
[19] = test system: HeLa S3; experiment: Cytotoxicity against human HeLaS3 cells assessed as reduction in cell viability after 72 hrs by XTT assay; assay type: functional, cell-based; details: HeLa S3, 72 h; summary of the method: as §2
[20] = test system: CCRF-CEM; experiment: Cell cycle arrest in human CCRF-CEM cells assessed as accumulation at G2/M phase at IC50 after 24 hrs by propidium iodide staining-based flow cytometric analysis (reference value: 14.70%); assay type: functional
[21] = test system: CCRF-CEM; experiment: Cell cycle arrest in human CCRF-CEM cells assessed as accumulation at S phase at IC50 after 24 hrs by propidium iodide staining-based flow cytometric analysis (reference value: 44.20%); assay type: functional
[22] = test system: Hepatitis C virus; experiment: Anti-HCV activity against Hepatitis C virus genotype 1b infected in human Huh7 replicon cells after 96 hrs by luciferase reporter gene assay; assay type: functional, cell-based, Hepacivirus hominis; details: Huh-7, 96 h
[23] = test system: CCRF-CEM; experiment: Inhibition of RNA synthesis in human CCRF-CEM cells assessed as decrease in BrU incorporation by measuring synthesized RNA levels at IC50 after 24 hrs by propidium iodide staining-based flow cytometric method (reference value: 53.09%); assay type: functional
[24] = test system: HCT-116; experiment: Cytotoxicity against human HCT116 cells assessed as cell growth inhibition after 72 hrs by MTS assay; assay type: functional, cell-based; details: HCT-116, 72 h; summary of the method: as §1
[25] = test system: A549; experiment: Cytotoxicity against human A549 cells assessed as cell growth inhibition after 72 hrs by MTS assay; assay type: functional, cell-based; details: A549, 72 h; summary of the method: as §1
[26] = test system: CCRF-CEM; experiment: Cytotoxicity against human CCRF-CEM cells assessed as cell growth inhibition after 72 hrs by MTS assay
[27] = test system: CCRF-CEM; experiment: Cell cycle arrest in human CCRF-CEM cells assessed as accumulation at G2/M phase at 5 times IC50 after 24 hrs by propidium iodide staining-based flow cytometric analysis (reference value: 14.70%); assay type: functional
[28] = Cytotoxicity against human K562-TAX cells assessed as cell growth inhibition after 72 hrs by MTS assay; assay type: functional, cell-based; summary of the method: as §1
[29] = Cytotoxicity against mrp-1/mdr-1 overexpressing human CEM-DNR-bulk cells assessed as cell growth inhibition after 72 hrs by MTS assay; assay type: functional, cell-based
Summary of the method: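 Cells were exposed to compound for 3 days, then stained with MTS as a quantitative metabolic read-out.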

[30] = Cytotoxicity against human HuH7 cells; assay type: cell-based, Huh-7
[31] = test system: MRC5; experiment: Cytotoxicity against human MRC5 cells assessed as cell growth inhibition after 72 hrs by MTS assay; assay type: cell-based; details: MRC5, 72 h; summary of the method: as §1
[32] = Drug level in human HCT116 cells at 1 umol/L measured per 5 x 10^5 cells after 1 hr by UPLC-MS/MS analysis; assay type: ADME, cell-based; details: hct-116, 1 h, 1 µM
[33] = Drug level in human HCT116 cells at 10 umol/L measured per 5 x 10^5 cells after 3 hrs by UPLC-MS/MS analysis; assay type: ADME, cell-based; details: hct-116, 3 h, 10 µM
[34] = Drug level in human HCT116 cells at 1 umol/L measured per 5 x 10^5 cells after 3 hrs by UPLC-MS/MS analysis; assay type: ADME, cell-based; details: hct-116, 3 h, 1 µM
[35] = Drug level in human BJ cells at 1 umol/L measured per 5 x 10^5 cells after 3 hrs by UPLC-MS/MS analysis; assay type: ADME, cell-based; details: 1 µM
[36] = Drug level in human HCT116 cells at 10 umol/L measured per 5 x 10^5 cells after 1 hr by UPLC-MS/MS analysis; assay type: ADME, cell-based; details: hct-116, 1 h, 10 µM
[37] = Drug level in human BJ cells at 10 umol/L measured per 5 x 10^5 cells after 3 hrs by UPLC-MS/MS analysis; assay type: ADME, cell-based; details: 10 µM
[38] = Drug level in human BJ cells at 10 umol/L measured per 5 x 10^5 cells after 1 hr by UPLC-MS/MS analysis; assay type: ADME, cell-based; details: 10 µM

SMILES	IC50 [1] [nM]	IC50 [2] [nM]	IC50 [3] [nM]	EC50 [4] [nM]	Activity [5] [%]	Activity [6] [%]	Activity [7] [%]	IC50 [8] [nM]	IC50 [9] [nM]	Activity [10]	IC50 [18] [µM]	IC50 [19] [nM]	EC50 [22] [nM]	IC50 [24] [nM]	IC50 [25] [nM]	IC50 [26] [nM]	IC50 [28] [µM]	IC50 [29] [µM]	CC50 [30] [µM]	IC50 [31] [µM]	further results
Cc1ncnc2c1c1sccc1n2[C@@H]1O[C@H](CO)[C@@H](O)[C@H]1O	200	140	440	60	29.74	56.18	28.72	210	70	Dose-dependent effect	0.15	720	110	50	210	20	0.72	> 50	> 44.4	1.66	BrU+ cells (%) [11]: 47.83%; pH3Ser10+ cells (%) [12]: 3.55%; BrdU+ cells (%) [13]: 60.89%; Activity [14]: 16.72%; Activity [15]: 13.5%; pH3Ser10+ cells (%) [16]: 0.89%; BrdU+ cells (%) [17]: 50.76%; Activity [20]: 12.41%; Activity [21]: 57.85%; BrU+ cells (%) [23]: 33.92%; Activity [27]: 15.1%
Nc1ncnc2c1c1sccc1n2[C@@H]1O[C@H](CO)[C@@H](O)[C@H]1O	2500	6160	560	13500	–	–	–	310	4370	–	16.8	1540	5020	5390	11900	6220	4.28	15.2	16.4 to 17.2	30.3	–
Cc1ncnc2c1c1ccsc1n2[C@@H]1O[C@H](CO)[C@@H](O)[C@H]1O	560	460	470	240	40.67	51.16	35.09	370	330	Dose-dependent effect	> 50	570	60	400	720	30	47.6	33.9	> 44.4	> 50	BrU+ cells (%) [11]: 18.84%; pH3Ser10+ cells (%) [12]: 1.37%; BrdU+ cells (%) [13]: 54.08%; Activity [14]: 3.83%; Activity [15]: 2.35%; pH3Ser10+ cells (%) [16]: 1.37%; BrdU+ cells (%) [17]: 54.48%; Activity [20]: 13.76%; Activity [21]: 45.57%; BrU+ cells (%) [23]: 38.29%; Activity [27]: 13.74%
COc1ncnc2c1c1ccsc1n2[C@@H]1O[C@H](CO)[C@@H](O)[C@H]1O	930	1060	1330	400	35.73	63.97	23.76	570	640	Dose-dependent effect	7.49	230	230	610	1230	220	11.1	> 50	> 44.4	> 50	BrU+ cells (%) [11]: 8.31%; pH3Ser10+ cells (%) [12]: 0.38%; BrdU+ cells (%) [13]: 55.12%; Activity [14]: 11.22%; Activity [15]: 2.55%; pH3Ser10+ cells (%) [16]: 1.17%; BrdU+ cells (%) [17]: 62.59%; Activity [20]: 19.25%; Activity [21]: 45.01%; BrU+ cells (%) [23]: 28.75%; Activity [27]: 12.27%
OC[C@H]1O[C@@H](n2c3ncnc(-c4cc5ccccc5o4)c3c3ccsc32)[C@H](O)[C@@H]1O	33100	29700	> 50000	14100	–	–	–	> 50000	> 50000	–	36.8	> 50000	2050	47100	> 50000	15900	14.9	20.6	> 44.4	37.5	–
COc1ncnc2c1c1sccc1n2[C@@H]1O[C@H](CO)[C@@H](O)[C@H]1O	460	200	150	15000	34.35	75.47	18.67	110	130	Dose-dependent effect	0.4	900	950	130	220	130	4.05	61.8	13.9 to 29.2	25.2	BrU+ cells (%) [11]: 26.27%; pH3Ser10+ cells (%) [12]: 0.41%; BrdU+ cells (%) [13]: 63.58%; Activity [14]: 17.46%; Activity [15]: 11.17%; pH3Ser10+ cells (%) [16]: 1.07%; BrdU+ cells (%) [17]: 56%; Activity [20]: 14.73%; Activity [21]: 50.91%; BrU+ cells (%) [23]: 34.93%; Activity [27]: 5.86%
CSc1ncnc2c1c1ccsc1n2[C@@H]1O[C@H](CO)[C@@H](O)[C@H]1O	350	510	680	800	40.36	53.26	33.16	860	270	Dose-dependent effect	6.9	300	130	200	800	200	> 50	> 50	> 44.4	46	Drug uptake [32]: 278.5 pmol; Drug uptake [33]: 444 pmol; BrU+ cells (%) [11]: 23.92%; pH3Ser10+ cells (%) [12]: 1.13%; BrdU+ cells (%) [13]: 56.64%; Activity [14]: 3.53%; Activity [15]: 2.79%; pH3Ser10+ cells (%) [16]: 1.36%; Drug uptake [34]: 293.6 pmol; BrdU+ cells (%) [17]: 52.99%; Activity [20]: 11.83%; Drug uptake [35]: 253.6 pmol; Activity [21]: 47.81%; Drug uptake [36]: 320.7 pmol; BrU+ cells (%) [23]: 37.25%; Drug uptake [37]: 633.7 pmol; Activity [27]: 13.58%; Drug uptake [38]: 331.6 pmol
